# From ChEMBL document CHEMBL5029150, “Controlling Intramolecular Interactions in the Design of Selective, High-Affinity Ligands for the CREBBP Bromodomain” (J Med Chem, 2021)
# Calls of active or inactive are those of the source. No cut-off for these calls is given here.
# What was measured:
# [1] = biological target: T1, CREB-binding protein/Histone acetyltransferase p300 (Homo sapiens) (UniProt Q09472+Q92793); assay: Inhibition of CREBBP/EP300 in human HCT-116 cells assessed as reduction in H3K27Ac at 10 uM for 6 hrs by Western blot analysis; assay type: cell-based
# How it was run: (§1)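 HCT116 human colorectal cancer cells were exposed to ligand at 10 μM for 6, 16 or 24 h. c-Myc, H3K18Ac and H3K27Ac levels were read by western blot, with acetylation marks expressed relative to the t = 0 level.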
# [2] = biological target: T1, CREB-binding protein/Histone acetyltransferase p300 (Homo sapiens); assay: Inhibition of CREBBP/EP300 in human HCT-116 cells assessed as reduction in H3K18Ac at 10 uM for 24 hrs by Western blot analysis; assay type: cell-based; how it was run: as §1
# [3] = biological target: Bromodomain-containing protein 4 (Homo sapiens, UniProt O60885); assay: Binding affinity to human BRD4 bromodomain 1 assessed as dissociation constant by ITC assay
# [4] = biological target: T1, CREB-binding protein/Histone acetyltransferase p300 (Homo sapiens); assay: Inhibition of CREBBP/EP300 in human HCT-116 cells assessed as reduction in H3K27Ac at 10 uM for 24 hrs by Western blot analysis; assay type: cell-based; how it was run: as §1
# [5] = biological target: T1, CREB-binding protein/Histone acetyltransferase p300 (Homo sapiens); assay: Inhibition of CREBBP/EP300 in human HCT-116 cells assessed as reduction in c-Myc expression at 10 uM for 24 hrs by Western blot analysis; assay type: cell-based; how it was run: as §1
# T1 sequence (Q09472 whole entry, looked up): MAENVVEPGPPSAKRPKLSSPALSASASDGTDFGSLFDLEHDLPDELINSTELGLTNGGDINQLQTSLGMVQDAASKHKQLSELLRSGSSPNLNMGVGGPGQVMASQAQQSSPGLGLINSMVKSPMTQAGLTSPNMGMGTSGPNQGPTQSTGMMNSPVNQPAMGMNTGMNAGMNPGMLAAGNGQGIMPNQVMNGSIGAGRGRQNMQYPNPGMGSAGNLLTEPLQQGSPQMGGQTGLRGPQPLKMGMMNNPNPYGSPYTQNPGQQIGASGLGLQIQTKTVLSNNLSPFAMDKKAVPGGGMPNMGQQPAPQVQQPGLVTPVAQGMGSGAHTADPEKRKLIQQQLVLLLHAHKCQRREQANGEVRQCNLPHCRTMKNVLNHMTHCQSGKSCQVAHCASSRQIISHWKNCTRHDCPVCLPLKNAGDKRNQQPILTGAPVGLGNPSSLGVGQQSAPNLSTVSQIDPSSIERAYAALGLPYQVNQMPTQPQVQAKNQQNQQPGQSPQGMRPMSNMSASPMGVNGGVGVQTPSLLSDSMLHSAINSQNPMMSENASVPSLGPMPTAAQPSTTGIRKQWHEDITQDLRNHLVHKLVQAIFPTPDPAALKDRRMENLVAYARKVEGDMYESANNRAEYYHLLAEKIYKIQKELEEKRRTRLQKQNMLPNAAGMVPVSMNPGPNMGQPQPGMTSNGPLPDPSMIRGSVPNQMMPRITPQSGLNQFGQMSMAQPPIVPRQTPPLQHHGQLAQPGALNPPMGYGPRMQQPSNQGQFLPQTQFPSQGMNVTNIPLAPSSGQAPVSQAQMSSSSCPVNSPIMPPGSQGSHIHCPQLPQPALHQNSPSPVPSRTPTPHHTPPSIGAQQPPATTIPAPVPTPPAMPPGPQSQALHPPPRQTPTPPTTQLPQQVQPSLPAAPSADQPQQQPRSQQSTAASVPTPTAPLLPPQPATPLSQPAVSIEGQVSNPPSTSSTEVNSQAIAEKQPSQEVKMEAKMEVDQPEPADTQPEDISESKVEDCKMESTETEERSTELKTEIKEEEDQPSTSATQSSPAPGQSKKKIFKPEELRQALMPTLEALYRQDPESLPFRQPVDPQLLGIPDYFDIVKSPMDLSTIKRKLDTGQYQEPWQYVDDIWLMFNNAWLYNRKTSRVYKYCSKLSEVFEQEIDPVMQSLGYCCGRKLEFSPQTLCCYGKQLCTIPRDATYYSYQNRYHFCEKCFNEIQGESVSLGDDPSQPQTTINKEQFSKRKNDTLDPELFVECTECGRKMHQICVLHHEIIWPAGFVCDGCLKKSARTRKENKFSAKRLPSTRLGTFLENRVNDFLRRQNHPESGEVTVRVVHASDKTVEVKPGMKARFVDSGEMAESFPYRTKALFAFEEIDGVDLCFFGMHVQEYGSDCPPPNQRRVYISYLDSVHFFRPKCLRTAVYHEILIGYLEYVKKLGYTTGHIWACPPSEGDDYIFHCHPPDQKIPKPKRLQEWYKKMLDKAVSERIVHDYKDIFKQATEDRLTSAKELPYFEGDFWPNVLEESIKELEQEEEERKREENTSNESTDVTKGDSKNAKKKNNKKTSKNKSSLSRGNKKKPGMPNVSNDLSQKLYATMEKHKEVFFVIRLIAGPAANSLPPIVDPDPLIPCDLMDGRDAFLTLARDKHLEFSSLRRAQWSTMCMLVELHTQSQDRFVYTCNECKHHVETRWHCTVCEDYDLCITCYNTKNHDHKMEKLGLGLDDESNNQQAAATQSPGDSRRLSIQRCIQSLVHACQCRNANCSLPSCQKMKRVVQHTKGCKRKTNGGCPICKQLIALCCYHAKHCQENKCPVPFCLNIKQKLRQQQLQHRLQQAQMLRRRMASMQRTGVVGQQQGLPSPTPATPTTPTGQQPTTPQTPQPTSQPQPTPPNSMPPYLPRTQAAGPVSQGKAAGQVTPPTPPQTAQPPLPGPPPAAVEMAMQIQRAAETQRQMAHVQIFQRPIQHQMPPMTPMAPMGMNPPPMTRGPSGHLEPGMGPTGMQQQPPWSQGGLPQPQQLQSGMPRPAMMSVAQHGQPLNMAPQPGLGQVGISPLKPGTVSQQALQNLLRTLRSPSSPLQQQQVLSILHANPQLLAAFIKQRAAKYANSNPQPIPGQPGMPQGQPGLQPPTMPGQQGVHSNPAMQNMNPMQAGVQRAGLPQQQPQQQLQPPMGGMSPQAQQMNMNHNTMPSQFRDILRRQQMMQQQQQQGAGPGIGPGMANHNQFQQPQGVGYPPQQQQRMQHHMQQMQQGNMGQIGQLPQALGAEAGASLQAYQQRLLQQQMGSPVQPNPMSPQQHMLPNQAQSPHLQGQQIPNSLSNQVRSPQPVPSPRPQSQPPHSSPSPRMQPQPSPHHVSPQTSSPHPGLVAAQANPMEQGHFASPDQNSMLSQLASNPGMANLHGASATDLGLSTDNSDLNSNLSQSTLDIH
# T1 sequence (Q92793 whole entry, looked up): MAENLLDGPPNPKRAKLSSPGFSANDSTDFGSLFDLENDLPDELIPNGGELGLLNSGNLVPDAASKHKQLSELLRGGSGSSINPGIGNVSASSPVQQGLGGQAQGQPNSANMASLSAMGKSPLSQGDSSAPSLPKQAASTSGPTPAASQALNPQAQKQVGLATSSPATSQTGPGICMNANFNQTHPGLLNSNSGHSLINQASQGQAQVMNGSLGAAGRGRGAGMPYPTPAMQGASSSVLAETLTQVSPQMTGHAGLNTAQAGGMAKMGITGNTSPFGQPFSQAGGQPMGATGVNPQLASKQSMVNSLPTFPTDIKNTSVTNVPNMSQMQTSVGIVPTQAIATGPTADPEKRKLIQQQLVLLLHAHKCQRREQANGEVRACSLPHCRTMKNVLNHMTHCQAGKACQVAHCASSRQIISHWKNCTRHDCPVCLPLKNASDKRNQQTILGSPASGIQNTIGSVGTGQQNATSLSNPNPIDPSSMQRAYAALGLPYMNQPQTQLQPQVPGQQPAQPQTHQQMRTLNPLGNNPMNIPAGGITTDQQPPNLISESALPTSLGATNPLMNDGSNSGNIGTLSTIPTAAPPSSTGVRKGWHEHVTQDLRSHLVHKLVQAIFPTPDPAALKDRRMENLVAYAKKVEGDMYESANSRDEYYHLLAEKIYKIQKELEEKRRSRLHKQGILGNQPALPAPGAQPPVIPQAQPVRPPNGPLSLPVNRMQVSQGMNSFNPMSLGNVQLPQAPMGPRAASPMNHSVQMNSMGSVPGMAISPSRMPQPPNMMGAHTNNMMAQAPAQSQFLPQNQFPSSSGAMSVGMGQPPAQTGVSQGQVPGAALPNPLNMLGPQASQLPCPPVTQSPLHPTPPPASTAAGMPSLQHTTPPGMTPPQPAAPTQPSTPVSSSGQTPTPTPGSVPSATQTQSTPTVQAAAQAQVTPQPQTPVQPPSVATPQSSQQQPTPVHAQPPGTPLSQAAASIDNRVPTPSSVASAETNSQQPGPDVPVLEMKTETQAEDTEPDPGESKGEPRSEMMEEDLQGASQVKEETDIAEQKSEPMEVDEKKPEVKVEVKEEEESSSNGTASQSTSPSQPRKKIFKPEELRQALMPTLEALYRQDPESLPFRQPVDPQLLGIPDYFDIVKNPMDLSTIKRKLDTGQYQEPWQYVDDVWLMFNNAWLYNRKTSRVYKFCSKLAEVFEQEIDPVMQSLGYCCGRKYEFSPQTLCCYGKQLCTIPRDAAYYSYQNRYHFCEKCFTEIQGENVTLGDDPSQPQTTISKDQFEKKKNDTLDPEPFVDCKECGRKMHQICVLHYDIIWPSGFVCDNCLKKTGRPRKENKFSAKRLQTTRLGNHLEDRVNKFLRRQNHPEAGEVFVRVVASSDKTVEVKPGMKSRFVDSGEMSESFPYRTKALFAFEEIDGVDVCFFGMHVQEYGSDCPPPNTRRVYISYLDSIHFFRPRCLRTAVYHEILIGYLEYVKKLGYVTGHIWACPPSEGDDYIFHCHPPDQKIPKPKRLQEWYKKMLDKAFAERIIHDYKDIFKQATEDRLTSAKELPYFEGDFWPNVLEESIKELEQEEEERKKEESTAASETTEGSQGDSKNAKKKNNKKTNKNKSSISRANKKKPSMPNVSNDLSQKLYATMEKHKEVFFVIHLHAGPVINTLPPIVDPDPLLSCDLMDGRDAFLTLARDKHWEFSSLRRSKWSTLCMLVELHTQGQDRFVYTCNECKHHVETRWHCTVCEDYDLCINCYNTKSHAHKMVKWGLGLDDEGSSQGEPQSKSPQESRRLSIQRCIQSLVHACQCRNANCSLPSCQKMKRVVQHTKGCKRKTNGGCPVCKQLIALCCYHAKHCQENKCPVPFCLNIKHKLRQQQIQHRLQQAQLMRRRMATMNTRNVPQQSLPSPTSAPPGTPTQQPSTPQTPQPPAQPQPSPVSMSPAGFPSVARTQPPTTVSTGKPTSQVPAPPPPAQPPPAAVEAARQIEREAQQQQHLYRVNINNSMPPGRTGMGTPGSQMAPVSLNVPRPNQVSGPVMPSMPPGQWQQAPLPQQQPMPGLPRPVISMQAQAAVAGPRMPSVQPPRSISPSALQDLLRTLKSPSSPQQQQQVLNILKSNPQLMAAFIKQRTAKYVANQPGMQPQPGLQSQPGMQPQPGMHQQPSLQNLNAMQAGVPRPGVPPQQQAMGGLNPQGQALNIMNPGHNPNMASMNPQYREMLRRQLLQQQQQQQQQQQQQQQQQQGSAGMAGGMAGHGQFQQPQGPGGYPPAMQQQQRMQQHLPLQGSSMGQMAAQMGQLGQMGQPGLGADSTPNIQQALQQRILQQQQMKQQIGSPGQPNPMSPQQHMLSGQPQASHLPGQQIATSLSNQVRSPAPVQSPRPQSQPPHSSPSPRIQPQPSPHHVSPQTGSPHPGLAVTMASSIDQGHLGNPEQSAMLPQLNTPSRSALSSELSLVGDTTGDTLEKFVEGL
inhibition [1],inhibition [2],Kd [3],inhibition [4],inhibition [5],SMILES
70%,30%,Not Active,30%,–,COc1ccc2c(c1)N(CCC/C=C/c1cccc3c1N[C@H](C)CC(=O)N3)CCC2
–,–,–,–,inactive,COc1ccc2c(c1)N(CCC/C=C/c1cccc3c1N[C@@H](C)CC(=O)N3)CCC2
